Calls of active or inactive are those of the source. The calls are words filed in the database; no cut-off is given here.
Assays:
[1] = Drug level in BALB/c nu mouse xenografted with HEL cells at 100 mg/kg/day, ip administered for 5 days and measured after 0.5 to 4 hrs by LC-MS/MS analysis; assay type: ADME, organism-based; settings: in vivo
How it was run: (§1)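 HEL-xenografted male BALB/c-nu mice dosed IP at 100 mg/kg/day for 5 days. Sacrificed 0.5, 1.0 and 4.0 h after the last dose. Plasma separated and stored at -80 °C. Tumors homogenized in normal saline (5:1 v/w) and sonicated. Samples deproteinized with methanol containing internal standard, centrifuged, diluted in methanol/acetonitrile and recentrifuged.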

[2] = tested on: K562; test: Induction of apoptosis in human K562 cells assessed as late apoptotic cells at 1 uM after 24 hrs by Annexin-V/propidium iodide staining-based flow cytometric analysis (reference value: 5.87%); assay type: functional
[3] = biological target: T1, Janus Kinase (JAK) (Homo sapiens) (UniProt P52333+P23458+O60674+P29597); test: Inhibition of JAK in human MDA-MB-231 cells assessed as downregulation of p-STAT3-Tyr705 level at 5 uM after 12 hrs by Western blot analysis
[4] = Toxicity in BALB/c nu mouse xenografted with HEL cells assessed as change in body weight at 60 mg/kg/day, ip administered for 16 days and measured every day during compound dosing in presence of ruxolitinib; assay type: organism-based; settings: in vivo, 384 h
[5] = biological target: T1, Janus Kinase (JAK) (Homo sapiens); test: Inhibition of JAK in human MDA-MB-231 cells assessed as decrease in upregulation of p-STAT3-Tyr705 level at 5 uM after 12 hrs in presence of ruxolitinib by Western blot analysis; assay type: cell-based
How it was run: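 MDA-MB-231 cells treated with compound or DMSO for 12 h, then lysed in SDS buffer and cleared by centrifugation. Lysate resolved by SDS-PAGE and transferred to nitrocellulose. Immunoblotted for p-STAT3 (Tyr705), total STAT3, acetyl-α-tubulin and acetyl-histone H3, with GAPDH as loading control. Detection by enhanced chemiluminescence.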

[6] = tested on: MOLT-4; test: Antiproliferative activity against human MOLT4 cells assessed as reduction in cell viability after 48 hrs by MTT assay; assay type: functional, cell-based; settings: MOLT-4, 48 h
How it was run: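 Cells kept in RPMI1640 with 10% FBS at 37 °C, 5% CO2. Seeded and grown for 12 h, then exposed to a range of compound concentrations for 48 h. 0.5% MTT added for 4 h, formazan dissolved in DMSO, absorbance read at 570 nm.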

[7] = tested on: HEL; test: Induction of apoptosis in HEL cells assessed as necrotic apoptotic cells at 1 uM after 24 hrs by Annexin-V/propidium iodide staining-based flow cytometric analysis (reference value: 0.011%); assay type: functional, Homo sapiens
[8] = tested on: HEL; test: Induction of apoptosis in HEL cells assessed as early apoptotic cells at 1 uM after 24 hrs by Annexin-V/propidium iodide staining-based flow cytometric analysis (reference value: 12.5%); assay type: functional, Homo sapiens
[9] = tested on: HEL; test: Induction of apoptosis in HEL cells assessed as late apoptotic cells at 1 uM after 24 hrs by Annexin-V/propidium iodide staining-based flow cytometric analysis (reference value: 0.023%); assay type: functional, Homo sapiens
[10] = Toxicity in BALB/c nu mouse xenografted with HEL cells assessed as injury to internal organs at 60 mg/kg/day, ip administered for 16 days and measured post-last dose in presence of ruxolitinib; assay type: organism-based; settings: in vivo, 384 h
[11] = tested on: K562; test: Induction of apoptosis in human K562 cells assessed as early apoptotic cells at 1 uM after 24 hrs by Annexin-V/propidium iodide staining-based flow cytometric analysis (reference value: 7.55%); assay type: functional
[12] = tested on: HEL; test: Induction of apoptosis in HEL cells assessed as viable cells at 1 uM after 24 hrs by Annexin-V/propidium iodide staining-based flow cytometric analysis (reference value: 87.5%); assay type: functional, Homo sapiens
[13] = biological target: Tyrosine-protein kinase JAK2 (Homo sapiens, UniProt O60674); test: Inhibition of recombinant human JAK2 at 10 uM using Ulight-CAGAGAIETDKEYYTVKD as substrate measured after 60 mins by LANCE assay
Sequence of Tyrosine-protein kinase JAK2 (O60674 whole entry): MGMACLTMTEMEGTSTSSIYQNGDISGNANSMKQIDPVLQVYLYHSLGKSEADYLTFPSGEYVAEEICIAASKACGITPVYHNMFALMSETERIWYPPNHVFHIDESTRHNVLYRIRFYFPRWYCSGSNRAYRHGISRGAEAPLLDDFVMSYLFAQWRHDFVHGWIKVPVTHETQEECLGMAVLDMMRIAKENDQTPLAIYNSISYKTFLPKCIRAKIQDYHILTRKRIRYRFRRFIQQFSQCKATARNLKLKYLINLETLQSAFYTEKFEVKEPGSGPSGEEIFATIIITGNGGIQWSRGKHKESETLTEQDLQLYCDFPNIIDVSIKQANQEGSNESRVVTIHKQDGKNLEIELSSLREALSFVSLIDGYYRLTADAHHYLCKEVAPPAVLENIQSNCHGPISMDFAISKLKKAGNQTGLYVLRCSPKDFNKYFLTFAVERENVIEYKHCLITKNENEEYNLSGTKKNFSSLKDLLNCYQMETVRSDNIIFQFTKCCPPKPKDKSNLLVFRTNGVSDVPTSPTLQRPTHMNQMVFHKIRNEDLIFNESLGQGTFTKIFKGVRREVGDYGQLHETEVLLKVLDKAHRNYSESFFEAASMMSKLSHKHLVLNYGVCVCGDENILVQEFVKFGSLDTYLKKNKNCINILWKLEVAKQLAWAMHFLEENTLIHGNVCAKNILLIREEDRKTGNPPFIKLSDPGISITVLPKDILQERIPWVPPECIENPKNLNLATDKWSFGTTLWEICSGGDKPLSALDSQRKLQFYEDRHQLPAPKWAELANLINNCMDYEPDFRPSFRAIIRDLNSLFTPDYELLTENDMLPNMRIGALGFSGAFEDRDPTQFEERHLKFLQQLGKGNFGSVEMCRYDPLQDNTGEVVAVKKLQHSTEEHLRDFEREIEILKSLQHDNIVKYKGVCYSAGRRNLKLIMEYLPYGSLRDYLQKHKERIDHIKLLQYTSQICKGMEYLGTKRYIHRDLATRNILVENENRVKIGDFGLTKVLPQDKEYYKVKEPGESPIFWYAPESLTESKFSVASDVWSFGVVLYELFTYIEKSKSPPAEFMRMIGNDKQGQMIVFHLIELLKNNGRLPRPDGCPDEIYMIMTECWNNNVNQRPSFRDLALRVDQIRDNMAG

[14] = tested on: K562; test: Induction of apoptosis in human K562 cells assessed as viable cells at 1 uM after 24 hrs by Annexin-V/propidium iodide staining-based flow cytometric analysis (reference value: 85.7%); assay type: functional
[15] = tested on: K562; test: Induction of apoptosis in human K562 cells assessed as necrotic apoptotic cells at 1 uM after 24 hrs by Annexin-V/propidium iodide staining-based flow cytometric analysis (reference value: 0.827%); assay type: functional
[16] = biological target: T2, Protein deacetylase HDAC6 (Homo sapiens, UniProt Q9UBN7); test: Inhibition of recombinant human HDAC6 using p53 (379 to 382 residues) derived fluorogenic peptide RHKKAc as substrate
T2 sequence (Q9UBN7 whole entry): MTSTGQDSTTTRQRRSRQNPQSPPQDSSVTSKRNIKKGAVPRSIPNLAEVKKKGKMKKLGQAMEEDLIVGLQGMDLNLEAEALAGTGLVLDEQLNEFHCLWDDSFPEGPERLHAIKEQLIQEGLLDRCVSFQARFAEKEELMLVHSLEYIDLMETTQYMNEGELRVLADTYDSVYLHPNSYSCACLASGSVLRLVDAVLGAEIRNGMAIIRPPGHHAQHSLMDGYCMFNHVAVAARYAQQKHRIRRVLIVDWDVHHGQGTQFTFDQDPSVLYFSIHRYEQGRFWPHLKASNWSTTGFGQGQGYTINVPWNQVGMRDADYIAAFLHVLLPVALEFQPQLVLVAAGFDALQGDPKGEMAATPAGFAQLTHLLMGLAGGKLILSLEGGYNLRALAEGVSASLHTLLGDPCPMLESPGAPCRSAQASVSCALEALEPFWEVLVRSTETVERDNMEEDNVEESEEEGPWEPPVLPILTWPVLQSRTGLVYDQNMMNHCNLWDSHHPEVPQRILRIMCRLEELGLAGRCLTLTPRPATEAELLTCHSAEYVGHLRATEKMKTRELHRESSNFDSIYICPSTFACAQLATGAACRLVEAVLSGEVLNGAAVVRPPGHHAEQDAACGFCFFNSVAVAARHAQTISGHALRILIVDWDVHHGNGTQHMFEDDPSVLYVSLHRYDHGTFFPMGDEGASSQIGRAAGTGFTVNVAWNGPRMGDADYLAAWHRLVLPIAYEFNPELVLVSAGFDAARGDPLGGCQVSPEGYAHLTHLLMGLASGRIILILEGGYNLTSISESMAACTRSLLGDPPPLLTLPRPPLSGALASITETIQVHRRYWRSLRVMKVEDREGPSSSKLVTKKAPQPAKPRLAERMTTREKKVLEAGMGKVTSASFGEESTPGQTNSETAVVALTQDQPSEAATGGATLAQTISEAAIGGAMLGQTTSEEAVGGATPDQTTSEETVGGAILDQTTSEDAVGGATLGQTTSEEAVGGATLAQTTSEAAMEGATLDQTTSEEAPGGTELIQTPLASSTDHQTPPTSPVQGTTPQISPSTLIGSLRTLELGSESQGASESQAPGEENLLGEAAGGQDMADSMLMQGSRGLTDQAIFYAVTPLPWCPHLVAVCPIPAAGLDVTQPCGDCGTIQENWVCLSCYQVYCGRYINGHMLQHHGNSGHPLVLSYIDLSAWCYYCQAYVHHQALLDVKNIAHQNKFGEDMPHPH

[17] = Drug level in tumor of BALB/c nu mouse xenografted with HEL cells at 100 mg/kg/day, ip administered for 5 days and measured 1 hr post-last dose by LC-MS/MS analysis; assay type: ADME, organism-based, Neoplasm; settings: in vivo; how it was run: as §1
[18] = tested on: Jurkat; test: Antiproliferative activity against human Jurkat cells assessed as reduction in cell viability after 48 hrs by MTT assay; assay type: functional, cell-based
[19] = Toxicity in BALB/c nu mouse xenografted with HEL cells assessed as injury to internal organs at 70 mg/kg/day, ip administered for 16 days and measured post-last dose in presence of SAHA; assay type: organism-based; settings: in vivo, 384 h
[20] = tested on: HEL; test: Antitumor activity against HEL cells xenografted in BALB/c nu mouse assessed as reduction in tumor volume at 100 mg/kg/day, ip administered for 16 days and measured every 3 days during compound dosing by caliper method relative to control; assay type: functional, Homo sapiens; settings: read-out: TGI
[21] = tested on: HEL; test: Antiproliferative activity against HEL cells harboring JAK2 V617F mutant assessed as reduction in cell viability after 48 hrs by MTT assay; assay type: functional, cell-based; settings: Homo sapiens
[22] = tested on: K562; test: Synergistic antiproliferative activity against human K562 cells assessed as combination index after 48 hrs in presence of SAHA by MTT assay; assay type: functional
[23] = tested on: HEL; test: Synergistic antiproliferative activity against HEL cells harboring JAK2 V617F mutant assessed as reduction in cell viability after 48 hrs in presence of SAHA by MTT assay; assay type: functional, cell-based; settings: Homo sapiens
[24] = tested on: K562; test: Synergistic antiproliferative activity against human K562 cells assessed as reduction in cell viability after 48 hrs in presence of SAHA by MTT assay; assay type: functional, cell-based; settings: K562, 48 h
[25] = biological target: Histone deacetylase 2 (Homo sapiens, UniProt Q92769); settings: A549, at 80 to 400 nM
Sequence of Histone deacetylase 2 (Q92769 whole entry): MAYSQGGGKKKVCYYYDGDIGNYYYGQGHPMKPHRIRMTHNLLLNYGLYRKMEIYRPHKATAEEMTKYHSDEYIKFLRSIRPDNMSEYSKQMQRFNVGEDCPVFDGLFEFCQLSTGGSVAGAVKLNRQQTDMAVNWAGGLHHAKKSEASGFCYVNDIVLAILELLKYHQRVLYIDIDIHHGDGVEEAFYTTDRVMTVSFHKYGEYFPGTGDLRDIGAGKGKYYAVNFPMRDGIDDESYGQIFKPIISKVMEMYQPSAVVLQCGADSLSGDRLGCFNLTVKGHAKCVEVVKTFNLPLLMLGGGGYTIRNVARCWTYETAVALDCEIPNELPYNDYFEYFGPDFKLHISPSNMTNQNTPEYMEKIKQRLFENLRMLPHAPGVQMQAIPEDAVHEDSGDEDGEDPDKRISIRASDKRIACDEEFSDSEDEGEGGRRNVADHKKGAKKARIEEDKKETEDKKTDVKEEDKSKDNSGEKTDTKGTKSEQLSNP

[26] = tested on: HEL; test: Synergistic antiproliferative activity against HEL cells harboring JAK2 V617F mutant assessed as combination index after 48 hrs in presence of SAHA by MTT assay; assay type: functional, Homo sapiens
[27] = tested on: K562; test: Antiproliferative activity against human K562 cells assessed as reduction in cell viability after 48 hrs by MTT assay; assay type: functional, cell-based; settings: K562, 48 h
[28] = tested on: HEL; test: Antitumor activity against HEL cells xenografted in BALB/c nu mouse assessed as tumor growth inhibition at 70 mg/kg/day, ip administered for 16 days and measured every 3 days during compound dosing in presence of SAHA by caliper method relative to control; assay type: functional, Homo sapiens; settings: read-out: TGI
How it was run: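 Male BALB/c-nu mice (5-6 weeks) inoculated subcutaneously in the right flank with 1 × 10^7 HEL cells. Randomized at day 10 (6 per group). Dosed IP daily for 16 days; controls received PBS with 5% DMSO. Tumors measured by caliper every three days (V = ab²/2) and body weight monitored. TGI calculated from final tumor weights versus control.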

[29] = Toxicity in BALB/c nu mouse xenografted with HEL cells assessed as change in body weight at 70 mg/kg/day, ip administered for 16 days and measured every day during compound dosing in presence of SAHA; assay type: organism-based; settings: in vivo, 384 h

For `O=C(CCCCCCC(=O)Nc1ccccc1)NO` [VORINOSTAT], the Drug uptake [1] was “Active”, the Activity [2] was 17.3% and the Activity [3] was “Active”. For the same molecule, the Activity [4] was “Non-Toxic”, the inhibition [5] was “Active” and the IC50 [6] was 400 nM. For the same molecule, the Activity [7] was 2%, the Activity [8] was 21.3% and the Activity [9] was 44.6%. For the same molecule, the Activity [10] was “Non-Toxic”, the Activity [11] was 14.5% and the Activity [12] was 32.1%. The inhibition [13] was “inactive”, the Activity [14] was 67.6% and the Activity [15] was 0.73%.
With `N#CC[C@H](C1CCCC1)n1cc(-c2ncnc3[nH]ccc23)cn1` [RUXOLITINIB] the IC50 [16] was 15 nM, the Drug uptake [17] was “Active” and the IC50 [18] was > 5000 nM. For the same molecule, the Activity [2] was 15.3%, the Activity [19] was “Non-Toxic” and the inhibition in vivo at 100 mg/kg/day [20] was 27%. It also gave an IC50 [6] of 15800 nM, an Activity [7] of 0.85% and an IC50 [21] of 18600 nM. For the same molecule, the CI [22] was 0.97, the IC50 [23] was 300 nM and the Activity [8] was 8.08%. It also gave an IC50 [24] of 1030 nM, an Activity [9] of 11.7% and an Activity [11] of 9.22%. The inhibition [25] was “Active”, the CI [26] was 0.48 and the viability at 1 µM ([12]; Homo sapiens, HEL, 24 h, read-out: Activity) was 79.4%. The IC50 [27] was 23200 nM, the viability at 1 µM ([14]; Homo sapiens, K562, 24 h, read-out: Activity) was 75.2% and the Activity [15] was 0.248%. The inhibition in vivo at 70 mg/kg/day [28] was 57% and the Activity [29] was “Non-Toxic”.

Source: ChEMBL document CHEMBL4346670, “Discovery of Novel Janus Kinase (JAK) and Histone Deacetylase (HDAC) Dual Inhibitors for the Treatment of Hematological Malignancies” (J Med Chem, 2019)
